Like-named read-outs stand apart in the source and are kept apart here.

The test system of data set [1] is CYP2C:TG haplotype. Particulars: cited from earlier work.
The subject of data set [2] is CYP2C:TG haplotype. Particulars: adults; cited from earlier work.
In data set [3] the test system is CYP2C:TG haplotype. Format: in vivo, human (children aged 6–21 years). An outline of the steps:
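Children, fasted ≥4 h, received one proton pump inhibitor dose per visit. 12–14 serum samples were taken to 10 h post-dose and assayed by LC/MS/MS or reverse-phase HPLC. Clearance was dose/AUCtotal (AUClast + Cn/kel), weight-normalized. Genotyping was by TaqMan real-time PCR or NGS panel. Regression on CYP2C19*1 and *17 counts was compared with regression adding CYP2C:TG count. Outcomes were log-transformed as needed, with bootstrap 95% CI.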

For the molecule `CN(C)CCC[C@@]1(c2ccc(F)cc2)OCc2cc(C#N)ccc21` [escitalopram], the “metabolism associated with CYP2C:TG haplotype” value with CYP2C:TG haplotype [1] (activity similar to CYP2C19*17/*17 diplotype) is recorded as “ultrarapid metabolism”. Further, the “CYP2C19 activity associated with CYP2C:TG haplotype, from serum concentrations” value with CYP2C:TG haplotype [1] is listed as “increased CYP2C19 activity”.

For `CN(C)CCCC1(c2ccc(F)cc2)OCc2cc(C#N)ccc21` (stereo not drawn) [citalopram], the “impact of CYP2C:TG alleles on CYP2C19 PK or metabolic phenotype” value in the data set on CYP2C:TG haplotype [2] was “No appreciable impact”.

For the molecule `Cc1c(OCC(F)(F)F)ccnc1C[S+]([O-])c1nc2ccccc2[nH]1` (stereo not drawn) [lansoprazole], the “impact of the CYP2C:TG haplotype on the PK” value in the data set with CYP2C:TG haplotype [3] (PO) is given as “negligible”. Also, the “Scaled coefficient (95% CI) for CYP2C:TG allele count” value in the data set with CYP2C:TG haplotype [3] (outcome Cmax (adj) scaled to SD 1, oral) was 0.24–0.35.

On to `CN[C@H]1CC[C@@H](c2ccc(Cl)c(Cl)c2)c2ccccc21` [sertraline], for which, in the data set on CYP2C:TG haplotype [2], the “impact of CYP2C:TG alleles on CYP2C19 PK or metabolic phenotype” value is “No appreciable impact”. For the same molecule, the “CYP2C19 activity associated with CYP2C:TG haplotype, from serum concentrations” value with CYP2C:TG haplotype [1] is on record as “increased CYP2C19 activity”.

`COc1ccnc(C[S+]([O-])c2nc3ccc(OC(F)F)cc3[nH]2)c1OC` (stereo not drawn) [pantoprazole]: the “impact of the CYP2C:TG haplotype on the PK” value with CYP2C:TG haplotype [3] (IV) and with CYP2C:TG haplotype [3] (PO) was “negligible” in each case. Moreover, the “Scaled coefficient (95% CI) for CYP2C:TG allele count” value with CYP2C:TG haplotype [3] (outcome Clearance (adj) scaled to SD 1, IV) is reported as 0.24–0.35; in the data set on CYP2C:TG haplotype [3] (outcome Clearance scaled to SD 1, IV), 0.24–0.35; in the data set with CYP2C:TG haplotype [3] (outcome Cmax scaled to SD 1, oral) it was 0.24–0.35.

The values above are taken from article PMC11022290 (Clinical and Translational Science, 2024).
